# Counter-ions that a name gives are not always drawn.
# Tests used:
# [1] = In vitro cytotoxicity; type: cell-based; conditions: African green monkey, Vero cells (African green monkey kidney fibroblast)
# Method in brief: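 Vero (African green monkey kidney) cell growth assay. […] Test compounds went up to 25 μg/mL and the doxorubicin control up to 5 μg/mL. Values are means of three independent experiments.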
# [2] = patients with leishmania; cited from earlier work
# [3] = tested on: C. albicans, Candida glabrata, Candida krusei, Aspergillus fumigatus, and C. neoformans; assay: In vitro antifungal testing, range over all tested pathogens; type: cell-based; conditions: range over the five fungal pathogens
# Method in brief: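 Broth microdilution. MIC is the lowest concentration with no detectable growth. For MFC, 5 μL from each clear well was moved to agar and incubated at 35°C: 48 h for Candida spp. and A. fumigatus, 72 h for C. neoformans. […] Values are means of three independent experiments (two for one analogue).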
# [4] = tested on: C. albicans ATCC 90028; assay: In vitro antifungal testing; type: cell-based, Candida albicans; conditions: from MIC/MFC
# [5] = tested on: fungi; conditions: antifungal activity; cited from earlier work
# [6] = tested on: C. albicans SC5314; assay: In vivo efficacy in mouse model of systemic candidiasis; conditions: 5 and 25 mg/kg
SMILES,IC50 [1] [µg/mL],further results
CCCCCCCCCCCCCCCCCCOP(=O)([O-])OCC[N+](C)(C)Cc1ccccc1 [Compound 3c],> 25,–
CCCCCCCCCCCCCCCCOP(=O)([O-])OCC[N+](C)(C)Cc1ccc(Cl)cc1 [Compound 3f],> 25,–
"CCCCCCCCCCCCCCCCOP(=O)([O-])OCC[N+](C)(C)C [Miltefosine, hexadecylphosphocholine]",> 25,"half-life, first elimination [2]: 7 days; half-life, terminal elimination [2]: 31 days"
"CCCCCCCCCCCCCCCCOP(=O)([O-])OCC[N+](C)(C)Cc1ccc([N+](=O)[O-])cc1 [Compound 3d, N,N-dimethyl-N-(4-nitrobenzyl)-2-{[(hexadecyloxy)hydroxyphosphinyl]oxy}ethanaminium inner salt]",> 25,"MICs, range against all tested pathogens [3]: 2.5 to 5.0 µg/mL; fold less potent than amphotericin B [4]: 2- to 3 fold"
CCCCCCCCCCCCCCOP(=O)([O-])OCC[N+](C)(C)Cc1ccccc1 [Compound 3b],> 25,–
CCCCCCCC/C=C\CCCCCCCCCCCCOP(=O)([O-])OCC[N+](C)(C)C [erucylphosphocholine],–,fold less potent than miltefosine [5]: 8 fold
CCCCCCCCCCCCCCCCOP(=O)([O-])OCC[N+](C)(C)C/C=C/c1ccccc1 [Compound 3h],> 25,–
"COc1cccc2c1C(=O)c1c(O)c3c(c(O)c1C2=O)C[C@@](O)(C(=O)CO)C[C@@H]3O[C@H]1C[C@H](N)[C@H](O)[C@H](C)O1 [Doxorubicin, reference compound]",> 5,–
"CCCCCCCCCCCCCCCCOP(=O)([O-])OCC[N+](C)(C)Cc1ccc(OC)cc1 [Compound 3e, N-(4-methoxybenzyl)-N,N-dimethyl-2-{[(hexadecyloxy)hydroxyphosphinyl]oxy}ethanaminium inner salt]",> 25,"MICs, range against all tested pathogens [3]: 2.5 to 5.0 µg/mL"
CCCCCCCCCCCCCCCCOP(=O)([O-])OCC[N+](C)(C)Cc1ccc(Br)cc1 [Compound 3g],> 25,–
C=CC[N+](C)(C)CCOP(=O)([O-])OCCCCCCCCCCCCCCCC [Compound 3i],> 25,–
"CCCCCCCCCCCCCCCCOP(=O)([O-])OCC[N+](C)(C)Cc1ccccc1 [Compound 3a, N-benzyl-N,N-dimethyl-2-{[(hexadecyloxy)hydroxyphosphinyl]oxy}ethanaminium inner salt]",> 25,"MFCs, range against all tested pathogens [3]: 2.5 to 15.0 µg/mL; MICs, range against all tested pathogens [3]: 2.5 to 5.0 µg/mL; Survival rate of mice vs PBS control, oral administration [6]: did not enhance the survival rate; fold less potent than amphotericin B [4]: 2- to 3 fold"

# — article PMC3760157 (Bioorganic & medicinal chemistry letters, 2013)
